High-throughput results (PubChem)
AF4-AF9 inh – blocks AF4 peptide binding to human AF9; AID 651704; 350,000 compounds, 0.47% hits; inhibition, % at 10 µM; AlphaScreen, biotin-AF4 peptide binding to FLAG-AF9; P42568;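 active = every replicate reaching a set inhibition limit, whatever the replicate mean, cut at about 25% in these data; inconclusive = mean inhibition reaches that limit but some replicates miss it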;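 also: 0% = plate neutral control median and 100% = total signal loss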
ERAP1 HTS inh – ERAP1 (human) enzyme inhibition; 340,000 compounds, 0.15% hits; inhibition, % at 10.7 µM; recombinant ERAP1, Leu-AMC fluorescence, 60 min; AID 652197; Q9NZ08;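 active = mean replicate inhibition of at least 30%, or all replicates individually reaching that 30% level; inactive = mean below 30% and not every replicate reaching it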;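 also: 0% = neutral control wells and 100% = L-leucinethiol positive control wells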
E-sel inducer – induces E-selectin expression in human endothelial cells. P16581. activation, % at 7.58 µM. 260,000 compounds, 0.37% hits. HUVEC E-selectin immunofluorescence imaging; normalized: neutral wells 0, TNF-alpha wells 100;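 active = mean E-selectin-positive cell signal at least 10% of the positive control, reached in at least 60% of replicates, without over 20% cell loss; inconclusive = no rule given, readout overlaps actives, possibly toxicity-flagged; inactive = the rest, including those meeting only one limit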
Target sequence (P16581 whole entry, looked up): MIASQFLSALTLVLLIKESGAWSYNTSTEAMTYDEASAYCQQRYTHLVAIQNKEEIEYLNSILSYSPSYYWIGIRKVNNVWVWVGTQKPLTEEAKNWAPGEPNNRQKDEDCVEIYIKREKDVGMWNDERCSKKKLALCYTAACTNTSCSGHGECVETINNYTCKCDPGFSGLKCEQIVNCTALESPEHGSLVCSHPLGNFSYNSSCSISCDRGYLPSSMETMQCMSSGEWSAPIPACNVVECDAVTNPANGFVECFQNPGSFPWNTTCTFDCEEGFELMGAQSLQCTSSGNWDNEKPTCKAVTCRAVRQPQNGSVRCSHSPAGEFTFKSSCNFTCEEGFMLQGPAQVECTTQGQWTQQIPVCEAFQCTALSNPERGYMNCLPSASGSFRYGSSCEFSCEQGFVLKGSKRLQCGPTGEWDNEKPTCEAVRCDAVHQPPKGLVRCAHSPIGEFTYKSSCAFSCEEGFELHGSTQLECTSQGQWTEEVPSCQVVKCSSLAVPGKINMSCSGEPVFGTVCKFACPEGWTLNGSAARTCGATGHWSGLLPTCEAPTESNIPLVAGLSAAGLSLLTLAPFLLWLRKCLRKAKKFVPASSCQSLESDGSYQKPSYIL
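System: HUVEC / Compound: single concentration / Signal: immunofluorescence imaging / Read-out: percent E-selectin-positive cells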
S100A4 MyoIIA – blocks human S100A4 binding to myosin IIA peptide. P26447. S100A4/TAMRA-MyoIIA peptide fluorescence polarization. inhibition, % at 10.7 µM. 360,000 compounds, 0.14% hits. AID 652163;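 active = mean inhibition of at least 70% across replicates, with every replicate also reaching that level; inconclusive = mean inhibition reaches 70% but some replicates fall short; inactive = mean inhibition below 70%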
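Test system: S100A4 monomer protein. Medium: HEPES buffer with Ca2+, pH 7.2. Reagent: fluorescent myosin IIA peptide, 5 nM. Compound dosing: single-point compound testing. Timing: 5 min between mix addition and reading. Benchmarks: DMSO neutral and TFP positive wells.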
SIRT5 inh – blocks human SIRT5 desuccinylation of peptide; Purified SirT5, succinyl-peptide AMC, trypsin-coupled fluorescence; inhibition, % at 15 µM; Q9NXA8; 330,000 compounds, 1.1% hits; in the data active = inhibition above about 15%; inconclusive = no clear call, values can overlap the other calls
rRNA inh HTS – inhibitors of bacterial rRNA selective over humanized ribosomes; E. coli WT GFP vs humanized-ribosome RFP mutants, fluorescence, 24 h; active compounds read low; DMSO median 0, no signal -100; 350,000 compounds, 1.6% hits; GFP signal change (wild-type ribosome), % (no concentration beside the values);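 active = significant combined selectivity score with lowered wild-type GFP, culture density cut under 30%, mutant RFP and density less affected; inactive = any of these conditions unmet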
Alpha interfer – interferes with the AlphaScreen assay signal; shares compounds with AF4-AF9 inh; AlphaScreen interference counter-screen, signal luminescence; AC50, µM (highest dose often 12 µM), for the others: top-dose activity change, negative = inhibition; 530 compounds, 45% hits; cut-off not given, nearly all actives have AC50 up to about 14 µM
The depositor's hits bear a star; u = inconclusive; x = not tested or not shown; + = active, no number; ! = not confirmed by another sample. Only some compounds are listed: those with a hit (about 3.4% of all), similar ones and a draw of the others.

SMILES	AF4-AF9 inh	ERAP1 HTS inh	E-sel inducer	S100A4 MyoIIA	SIRT5 inh	rRNA inh HTS	Alpha interfer
COc1ccccc1N1CCN(/N=C/C=C\c2ccccc2[N+](=O)[O-])CC1	51*	-2	1	0	2	-21	-19%
O=C(C[C@@H]1CC[C@@H]2[C@H](COC[C@H](O)CN2C(=O)Nc2ccc(Cl)c(Cl)c2)O1)NCc1ccc(F)cc1	1	2	0	-7	0	-60	x
C/C(=N\NC(=S)NC1CCCCC1)c1cccs1	3	-6	1	3	0	-26*	x
C[C@H](NC(=O)[C@H]1[C@H](CO)[C@H]2Cn3c(cccc3=O)[C@@H]1N2CCC(F)(F)F)c1ccccc1	-2	-3	0	6	0	0	x
COc1cc(CN2CCN(C(c3ccccc3)c3ccccc3)CC2)cc(OC)c1OC	7	-7	0	11	-4	-18	x
C[C@H](CO)N1C[C@H](C)[C@@H](CN(C)S(C)(=O)=O)Oc2ccc(NC(=O)C3CCCCC3)cc2C1=O	-31	-1	-12	-3	-1	3	x
COC1=C(Nc2ccccc2OC)C(=O)c2ccccc2C1=O	50*	6	1	-7	-1	-14	7.9µM*
Cc1cccn2c(=O)c(/C=C(\C#N)S(=O)(=O)c3ccccc3)c(N3CCCCC3)nc12	x	-3	0	-5	-5	9	x
C[C@@H]1CN([C@@H](C)CO)C(=O)Cc2cc(NC(=O)Cc3cn(C)c4ccccc34)ccc2O[C@@H]1CN(C)C(=O)NC1CCCCC1	2	-1	x	2	-6	-2	x
Cc1ccc(S(=O)(=O)Nc2ccc3c(c2)CC(=O)N([C@@H](C)CO)C[C@@H](C)[C@@H](CN(C)S(=O)(=O)c2ccc(C)cc2)O3)cc1	0	-2	0	-59	7	-1	x
COc1ccc2c3c([nH]c2c1)[C@@H](CO)N(C(=O)C1CCCC1)CC31CCN(Cc2nccs2)CC1	4	0	0	-14	2	-4	x
CC(C)N1C(=O)/C(=C\c2nc3ccccc3c(=O)[nH]2)c2ccccc21	26*	2	x	-9	-1	-1	-22%
CO[C@@H]1CN(C)C(=O)c2cc(NC(=O)C3CC3)ccc2OC[C@H](C)N(Cc2cccnc2)C[C@@H]1C	0	4	0	1	-1	-3	x
COc1ccc2sc(N(CCCN(C)C)C(=O)c3ccc(S(=O)(=O)N4CCCc5ccccc54)cc3)nc2c1	31*	-4	x	6	-2	-55	x
COc1ccc(OC)c(/C=C2\SC(=S)N(NS(=O)(=O)c3ccccc3)C2=O)c1	0	3	0	35	6	-16	x
O=C(COC(=O)/C=C/c1ccc(Cl)cc1)NC1CCCCCC1	1	-1	-1	-1	-3	x	x
O=C(O)c1cccc(-n2cccc2/C=C\[N+](=O)[O-])c1	-4	14	x	-3	4	4	x
COc1cc(NCCCCCCN)c2ncccc2c1OC	43*	0	0	28	5	40	-30%
O=[N+]([O-])c1cc(/C=N/Nc2nc3ccccc3[nH]2)c(O)cc1O	41*	1	7	3	10	-62	1.6µM*
CC1NC(=O)NC1CCCCCC(=O)Nc1ccc(F)cc1 (centres undefined)	93*	-1	0	-2	-4	6	0.68µM*
O=C(Cc1cccnc1)N1CC(=O)N2[C@H](C1)[C@H](c1ccc(C3=CCCC3)cc1)[C@@H]2CO	37*	0	0	6	1	0	-19%
Cc1cc(C(=O)Nc2ccc(C)c(S(=O)(=O)N3CCOCC3)c2)c(C)o1	-8	-1	3	-1	4	2	x
COc1ccccc1CCNC(=O)c1nc(-c2cccs2)no1	0	-4	x	3	-10	-13	x
CCN1C(=O)/C(=C\C(=O)c2cccs2)c2cc(Br)ccc21	37*	-3	x	3	-2	6	0%
Cc1ccc2cccc(OCc3ccc(F)cc3)c2n1	-2	4	x	3	-3	-14	x
SMILES	AF4-AF9 inh	ERAP1 HTS inh	E-sel inducer	S100A4 MyoIIA	SIRT5 inh	rRNA inh HTS	Alpha interfer
CC1=NN(c2ccccc2)C(=O)/C1=C/C=C/c1ccc(N(C)C)cc1	67*	10	x	6	3	3	-41%
C(=C\c1ccncc1)/c1ccncc1	21	x	0	-4	1	0	-19%
Cc1ccc(N2CCOCC2)c2c1C(=O)c1ccccc1C2=O	64*	-1	0	-2	-1	-51	10µM*
CCCc1cn(CC[C@H]2CC[C@@H](NC(=O)Cc3cccnc3)[C@@H](CO)O2)nn1	1	-1	0	34	2	2	x
CN(C)c1ccc(C(CNC(=O)c2ccccc2)c2c[nH]c3ccccc23)cc1 (centres undefined)	29*	-2	2	-5	-2	-23	-27%
O=C(c1cc(-c2ccc(Br)cc2)on1)N1CCc2ccccc2C1	2	-1	x	-1	-4	x	x
CC(C)(c1ccccc1)c1ccc(OCC(O)CNC2CCN(Cc3ccccc3)CC2)cc1 (centres undefined)	31*	6	1	10	2	-56	-29%
O=C(NC1CCCCC1)C(c1cccs1)N(CCCN1CCOCC1)C(=O)c1ccc(-c2ccccc2)[nH]1 (centres undefined)	31*	2	x	-8	-3	-34	-17%
COc1ccccc1N1CCN(/N=C/c2cccc(Cl)c2)CC1	27*	0	x	0	2	-21	-26%
Cc1noc(C)c1NC(=O)N(C)C[C@H]1Oc2cc(C#CCC(C)C)ccc2S(=O)(=O)N([C@@H](C)CO)C[C@H]1C	1	0	0	0	-7	-2	x
C[C@@H]1CN([C@@H](C)CO)C(=O)CCCn2nncc2CO[C@@H]1CN(C)C(=O)Nc1cccc2ccccc12	1	14	0	-2	-3	-8	x
CN(C)c1ccc(CNCCC(Cc2ccccc2)c2ccco2)cc1 (centres undefined)	49*	x	0	-9	-2	-49	10µM*
CN(C)CCNc1ncnc2c1sc1nc(-c3ccccc3)c3c(c12)CCCC3	u	-9	x	-14	-9	-59	-14%
COC(=O)C1=C(C)NC(C)=C(C(=O)OCC(C)C)C1c1ccccc1[N+](=O)[O-] (centres undefined)	38*	-2	1	-3	-2	x	11µM*
COc1cccc(N2CCN(CC(=O)Nc3nc(C)c(C(=O)N(C)C)s3)CC2)c1	1	3	x	12	x	-1	x
CCOC(=O)C1=C(C)N=c2s/c(=C\c3ccc(OCC(=O)O)c(OC)c3)c(=O)n2C1c1ccc(OC)cc1 (centres undefined)	8	11	1	-5	8	-1	x
CCOc1cc(/C=N/N=C(N)N)ccc1OCc1ccc(Cl)cc1	27*	-20	x	-4	2	-33	-27%
